A selection: hits, their analogues and other compounds. The true share with any hit is near 1.5%.
S100A4 MyoIIA: inhibitors of human S100A4 binding to myosin IIA peptide; 360,000 tested, 0.14% active; S100A4/TAMRA-MyoIIA peptide fluorescence polarization; inhibition, % at 10.7 µM; AID 652163;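 active means mean inhibition of at least 70% across replicates, with every replicate also reaching that level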
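Material: human S100A4 monomer with TAMRA-labelled myosin IIA peptide; buffer or medium: HEPES pH 7.2 with CaCl2, KCl, NaCl, DTT, Triton; compound dosing: one concentration per compound; schedule: 5 min incubation before reading; benchmarks: neutral control DMSO, positive control TFP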
INS-1E GSIS act: primary screen for activators of insulin secretion dependent on glucose, INS-1E cells, GLuc reporter luminescence. AID 743287. INS-1E GLuc reporter insulin secretion, 2-3 h. activation, % at 16.6 µM. 370,000 tested, 0.61% active;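 active means lowest replicate activation of at least 40%, so every replicate reaches that level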
ERAP1 HTS inh: inhibitors of human ERAP1 aminopeptidase; AID 652197; Q9NZ08; 340,000 tested, 0.15% active; inhibition, % at 10.7 µM; recombinant ERAP1, Leu-AMC fluorescence, 60 min;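 active means mean replicate inhibition of at least 30%, or all replicates individually reaching that 30% level; inactive means mean below 30% and not every replicate reaching it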
RAD52 anneal inh: RAD52 (human) annealing inhibition; P43351; recombinant RAD52 DNA annealing, FRET fluorescence; inhibition, % at 18.7 µM; 360,000 tested, 0.46% active;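 active means every replicate showing at least 50% inhibition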
Target sequence (P43351 whole entry, looked up): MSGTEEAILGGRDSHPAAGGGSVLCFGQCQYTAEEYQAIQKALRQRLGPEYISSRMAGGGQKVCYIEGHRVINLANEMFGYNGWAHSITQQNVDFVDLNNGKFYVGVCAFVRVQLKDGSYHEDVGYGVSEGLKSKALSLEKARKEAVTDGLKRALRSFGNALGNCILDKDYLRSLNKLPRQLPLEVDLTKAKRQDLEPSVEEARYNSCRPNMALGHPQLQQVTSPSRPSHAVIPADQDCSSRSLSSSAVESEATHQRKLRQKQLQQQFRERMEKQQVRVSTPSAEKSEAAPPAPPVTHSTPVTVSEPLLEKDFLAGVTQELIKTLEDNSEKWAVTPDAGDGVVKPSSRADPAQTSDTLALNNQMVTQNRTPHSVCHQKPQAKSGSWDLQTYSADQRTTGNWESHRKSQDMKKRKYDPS
MLL AF4-AF9 inh: inhibitors of human MLL-AF4/AF9 interaction; AlphaScreen, biotin-AF4 peptide binding to FLAG-AF9; P42568; inhibition, % at 10 µM; 350,000 tested, 0.47% active;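 active means every replicate reaching a set inhibition limit, whatever the replicate mean, cut at about 25% in these data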
Numbers stand for hits; - = inactive; . = no result shown.

SMILES	S100A4 MyoIIA	INS-1E GSIS act	ERAP1 HTS inh	RAD52 anneal inh	MLL AF4-AF9 inh
CO[C@H]1CN(C)C(=O)c2ccc(NS(=O)(=O)c3ccccc3)cc2OC[C@H](C)N(Cc2cccnc2)C[C@@H]1C	79.4	-	-	-	-
CCNC(=O)C[C@H]1CC[C@@H]2[C@H](COC[C@@H](O)CN2C(=O)Nc2c(C)noc2C)O1	-	-	-	-	-
COc1ccc(S(=O)(=O)N2CCCCC2)cc1NC(=O)C1CCCO1 (stereo not given)	-	-	-	-	-
COc1ccc(-c2cn(CC[C@@H]3CC[C@H](NC(=O)NC(C)C)[C@@H](CO)O3)nn2)cc1	-	-	-	-	-
C[C@@H]1CN([C@@H](C)CO)C(=O)Cc2cc(NC(=O)CCCCCC(=O)Nc3ccccc3N)ccc2O[C@H]1CN(C)CC1CC1	-	-	-	-	-
COc1ccc(C(CCN2CCN(c3ccccc3)CC2)c2c(O)cc(OC)cc2OC)cc1 (stereo not given)	.	-	.	.	.
CCC(=O)N[C@@H]1CC[C@H](CCn2cc(C3CC3)nn2)O[C@H]1CO	-	-	-	-	-
CCc1c(C)sc2nc3c(C(=O)N4CCOCC4)cc(C(=O)c4ccccc4O)cn3c(=O)c12	-	-	-	-	-
Fc1cccc(CCN2CCNC[C@@H]2c2ccccc2)c1	-	-	-	-	-
CCNc1nc(NC(C)CC)nc(Oc2ccc(=O)[nH]n2)n1 (stereo not given)	-	-	-	-	-
COc1ccccc1NC(=O)N1CC(=O)N2[C@H](CO)[C@H](c3ccc(-c4ccc(F)cc4)cc3)[C@@H]2C1	109.9	-	-	-	-
CO[C@@H]1CN(C)C(=O)c2ccc(NC(=O)c3ccc4c(c3)OCO4)cc2OC[C@@H](C)N(Cc2ccc3c(c2)OCO3)C[C@H]1C	79.6	-	-	-	-
COc1ccc(NC(=O)N2CCCCN3[C@@H](CO)[C@@H](c4ccc(-c5ccccc5C)cc4)[C@@H]3C2)cc1	-	-	-	-	-
O=C(Nc1ccccc1F)N1CCCCN2[C@H](CO)[C@@H](c3ccc(C4=CCCC4)cc3)[C@@H]2C1	.	-	.	.	.
N#CC1=C(N)Oc2n[nH]c(-c3ccc(F)cc3)c2C1c1cccnc1 (stereo not given)	.	56	.	.	.
C[C@H]1CN(C)C(=O)c2cccnc2O[C@@H]1CN(C)S(C)(=O)=O	.	-	.	.	.
CCN1CCN(c2ccc(S(=O)(=O)N3CCCCC3)cc2NC(=O)c2ccccc2)CC1	-	-	103.2	-	-
COc1cc2c(cc1OC)C1Cc3ccc(OC)c(OC)c3CN1CC2 (stereo not given)	.	-	.	.	.
COc1ccc(CCNC(=O)CCNS(=O)(=O)c2cccc3nonc23)cc1OC	.	-	.	.	.
COc1cccc(NC(=O)Nc2ccc3c(c2)OC[C@H](C)NC[C@@H](C)[C@@H](OC)CN(C)C3=O)c1	-	-	-	74	-
CCN1CCSc2ccc(C(=O)NCc3ccccc3F)cc21	-	.	-	-	25
COc1ccc2c3c(n(C)c2c1)[C@H](CO)N(C(=O)c1ccccc1)CC31CN(Cc2ccccc2OC)C1	.	-	.	.	45
C[C@H]1CN(C)C(=O)Cc2ccccc2O[C@@H]1CN(C)C	.	-	.	.	.
O=C1N[C@H](Cc2ccccc2)COCc2cnnn2CC[C@H]1Cc1cccc(F)c1	.	-	.	.	.
Cn1c2ccc(F)cc2c2nnc(SCCN3CCCCC3)nc21	-	-	-	-	-
SMILES	S100A4 MyoIIA	INS-1E GSIS act	ERAP1 HTS inh	RAD52 anneal inh	MLL AF4-AF9 inh
CCN1/C(=c2/s/c(=C3/C(=O)N(c4ccccc4)N=C3C)n(CC)c2=O)C=Cc2ccccc21	-	-	-	-	-
CCOc1ccc(CCNC(=O)COC(=O)c2cccc(N(C)C)c2)cc1OCC	-	52	-	-	-
N#Cc1nc(COc2ccccc2Cl)oc1N1CCCC1	-	.	-	-	26
O=C(O)c1ccc(Nc2ncnc3scc(-c4ccccc4)c23)cc1	-	-	-	-	-
CCNc1ccc(C(=O)N/N=C/c2c(C)nn(-c3ccccc3)c2N2CCCC2)cc1[N+](=O)[O-]	-	46	-	-	-
CCOc1ccc(CCNC(=O)CSC(=S)N2CCCC2)cc1OCC	-	41	-	-	-
